Blank lines part the entries; values can stand above or below the compound they belong to.
How the values were obtained:
Rattus norvegicus [1] = experiment: Hypolipidemic activity in Wistar rat assessed as reduction in plasma triglyceride level at 445 umol/kg/day administered through diet; assay type: functional
Rattus norvegicus [2] = experiment: Hypolipidemic activity in Wistar rat assessed as reduction in plasma triglyceride level at 201 umol/kg/day administered through diet for 4 days; assay type: functional; settings: 96 h
Method in brief: (§1)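 Young male Wistar rats, 170-190 g initial weight, six per group, fed drug mixed thoroughly into Purina Lab Chow ad libitum for the stated days; daily dose calculated from food consumption and body weight. Bled by cardiac puncture at end; plasma cholesterol and triglycerides by automated procedures, expressed as percent reduction versus simultaneous untreated controls; Student's t test.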

Rattus norvegicus [3] = experiment: Hypolipidemic activity in Wistar rat assessed as reduction in plasma triglyceride level at 98 umol/kg/day administered through diet for 4 days; assay type: functional; settings: 96 h
Rattus norvegicus [4] = experiment: Hypolipidemic activity in Wistar rat assessed as reduction in plasma cholesterol level at 445 umol/kg/day administered through diet; assay type: functional
Method in brief: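 Young male Wistar rats (170-190 g initial weight) in groups of six, fed test compound admixed to Purina Lab Chow ad libitum. Actual daily dose derived from recorded food intake and body weight. Cardiac puncture blood taken at end of treatment; plasma cholesterol determined by automated method. Percent reduction from concurrently run untreated controls, significance by Student's t test.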

Rattus norvegicus [5] = experiment: Hypolipidemic activity in Wistar rat assessed as reduction in plasma cholesterol level at 201 umol/kg/day administered through diet for 4 days; assay type: functional; settings: 96 h
Method in brief: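 Young male Wistar rats, 170-190 g at start, in groups of six, given compound mixed into Purina Lab Chow ad libitum for 4 or 10 days as stated. Daily dose was calculated from food consumption and body weight. Plasma was taken by cardiac puncture at the end and cholesterol measured by automated procedure. Results are % reduction versus a concurrent untreated control group, with Student's t test.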

Rattus norvegicus [6] = experiment: Hypolipidemic activity in Wistar rat assessed as reduction in plasma cholesterol level at 98 umol/kg/day administered through diet for 4 days; assay type: functional; settings: 96 h; method in brief: as §1
Rattus norvegicus [7] = experiment: Increase in cholesterol level in Wistar rat liver at 445 umol/kg/day administered through diet; assay type: ADME, organism-based; settings: in vivo, po
Rattus norvegicus [8] = experiment: Increase in cholesterol level in Wistar rat liver at 201 umol/kg/day administered through diet for 4 days; assay type: ADME, organism-based; settings: in vivo, po, 96 h
Rattus norvegicus [9] = experiment: Increase in cholesterol level in Wistar rat liver at 98 umol/kg/day administered through diet for 4 days; assay type: ADME, organism-based; settings: in vivo, po, 96 h
Rattus norvegicus [10] = experiment: Increase in liver weight in Wistar rat at 445 umol/kg/day administered through diet; assay type: ADME, organism-based; settings: in vivo, po
Rattus norvegicus [11] = experiment: Increase in liver weight in Wistar rat at 201 umol/kg/day administered through diet for 4 days; assay type: ADME, organism-based; settings: in vivo, po, 96 h
Rattus norvegicus [12] = experiment: Increase in liver weight in Wistar rat at 98 umol/kg/day administered through diet for 4 days; assay type: ADME, organism-based; settings: in vivo, po, 96 h
Rattus norvegicus [13] = experiment: Hypolipidemic activity in Wistar rat assessed as reduction in plasma triglyceride level at 444 umol/kg/day administered through diet for 10 days; assay type: functional; settings: 240 h
Rattus norvegicus [14] = experiment: Hypolipidemic activity in Wistar rat assessed as reduction in plasma cholesterol level at 444 umol/kg/day administered through diet for 10 days; assay type: functional; settings: 240 h
Method in brief: (§2)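 Young male Wistar rats, 170-190 g initial weight, groups of six, given compound mixed thoroughly into Purina Lab Chow ad libitum for 4 or 10 days as stated. Daily dose calculated from food consumption and body weight. Bled by cardiac puncture at end of treatment; plasma cholesterol measured by automated procedure. Expressed as percent reduction versus simultaneous untreated control group; Student's t test.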

Rattus norvegicus [15] = experiment: Increase in cholesterol level in Wistar rat liver at 444 umol/kg/day administered through diet for 10 days; assay type: ADME, organism-based; settings: in vivo, po, 240 h
Rattus norvegicus [16] = experiment: Increase in liver weight in Wistar rat at 444 umol/kg/day administered through diet for 10 days; assay type: ADME, organism-based; settings: in vivo, po, 240 h
Rattus norvegicus [17] = experiment: Hypolipidemic activity in Wistar rat assessed as reduction in plasma cholesterol level at 496 umol/kg/day administered through diet for 4 days; assay type: functional; settings: 96 h; method in brief: as §2
Rattus norvegicus [18] = experiment: Hypolipidemic activity in Wistar rat assessed as reduction in plasma triglyceride level at 496 umol/kg/day administered through diet for 4 days; assay type: functional; settings: 96 h
Rattus norvegicus [19] = experiment: Hypolipidemic activity in Wistar rat assessed as reduction in plasma triglyceride level at 460 umol/kg/day administered through diet for 10 days; assay type: functional; settings: 240 h
Rattus norvegicus [20] = experiment: Hypolipidemic activity in Wistar rat assessed as reduction in plasma cholesterol level at 460 umol/kg/day administered through diet for 10 days; assay type: functional; settings: 240 h; method in brief: as §2
Rattus norvegicus [21] = experiment: Increase in cholesterol level in Wistar rat liver at 496 umol/kg/day administered through diet for 4 days; assay type: ADME, organism-based; settings: in vivo, po, 96 h
Rattus norvegicus [22] = experiment: Increase in cholesterol level in Wistar rat liver at 460 umol/kg/day administered through diet for 10 days; assay type: ADME, organism-based; settings: in vivo, po, 240 h
Rattus norvegicus [23] = experiment: Increase in liver weight in Wistar rat at 496 umol/kg/day administered through diet for 4 days; assay type: ADME, organism-based; settings: in vivo, po, 96 h
Rattus norvegicus [24] = experiment: Increase in liver weight in Wistar rat at 460 umol/kg/day administered through diet for 10 days; assay type: ADME, organism-based; settings: in vivo, po, 240 h
Rattus norvegicus [25] = experiment: Hypolipidemic activity in Wistar rat assessed as reduction in plasma triglyceride level at 489 umol/kg/day administered through diet for 10 days; assay type: functional; settings: 240 h
Rattus norvegicus [26] = experiment: Hypolipidemic activity in Wistar rat assessed as reduction in plasma cholesterol level at 489 umol/kg/day administered through diet for 10 days; assay type: functional; settings: 240 h; method in brief: as §2
Rattus norvegicus [27] = experiment: Increase in cholesterol level in Wistar rat liver at 489 umol/kg/day administered through diet for 10 days; assay type: ADME, organism-based; settings: in vivo, po, 240 h
Rattus norvegicus [28] = experiment: Increase in liver weight in Wistar rat at 489 umol/kg/day administered through diet for 10 days; assay type: ADME, organism-based; settings: in vivo, po, 240 h

Activity (Rattus norvegicus [7]): 12%
Activity (Rattus norvegicus [8]): 12%
Activity (Rattus norvegicus [9]): 0%
Activity (Rattus norvegicus [10]): 7%
Activity (Rattus norvegicus [11]): 0%
Activity (Rattus norvegicus [12]): 0%
Compound: CCCCCCCCCCCCCCOc1ccc(C(=O)OC)cc1
inhibition in vivo at 445 µmol/kg (Rattus norvegicus [1]): 49%
inhibition in vivo at 201 µmol/kg (Rattus norvegicus [2]): 70%
inhibition in vivo at 98 µmol/kg (Rattus norvegicus [3]): 72%
inhibition in vivo at 445 µmol/kg (Rattus norvegicus [4]): 6%
inhibition in vivo at 201 µmol/kg (Rattus norvegicus [5]): 23%
inhibition in vivo at 98 µmol/kg (Rattus norvegicus [6]): 27%

Activity (Rattus norvegicus [15]): 41%
Activity (Rattus norvegicus [16]): 23%
Compound: CCCCCCCCCCCOc1ccc(C(=O)OC)cc1
inhibition in vivo at 444 µmol/kg (Rattus norvegicus [13]): 88%
inhibition in vivo at 444 µmol/kg (Rattus norvegicus [14]): 45%

Activity (Rattus norvegicus [21]): 9%
Activity (Rattus norvegicus [22]): 6%
Activity (Rattus norvegicus [23]): 20%
Activity (Rattus norvegicus [24]): 20%
Compound: CCCCCCCCCCCCCOc1ccc(C(=O)OC)cc1
inhibition in vivo at 496 µmol/kg (Rattus norvegicus [17]): 27%
inhibition in vivo at 496 µmol/kg (Rattus norvegicus [18]): 31%
inhibition in vivo at 460 µmol/kg (Rattus norvegicus [19]): 70%
inhibition in vivo at 460 µmol/kg (Rattus norvegicus [20]): 25%

Activity (Rattus norvegicus [27]): 43%
Activity (Rattus norvegicus [28]): 19%
Compound: CCCCCCCCCCOc1ccc(C(=O)OC)cc1
inhibition in vivo at 489 µmol/kg (Rattus norvegicus [25]): 94%
inhibition in vivo at 489 µmol/kg (Rattus norvegicus [26]): 36%

Reference: ChEMBL document CHEMBL3272012, “5-(Tetradecyloxy)-2-furancarboxylic acid and related hypolipidemic fatty acid-like alkyloxyarylcarboxylic acids” (J Med Chem, 1977)
